This is an account of results in ChEMBL document CHEMBL4842338, “System-oriented optimization of multi-target 2,6-diaminopurine derivatives: Easily accessible broad-spectrum antivirals active against flaviviruses, influenza virus and SARS-CoV-2” (Eur J Med Chem, 2021).

The test system of data set [1] is Influenza A virus. Kind of data set: Antiviral activity against Influenza A Puerto Rico/8/34/H1N1 infected in human A549 cells assessed as inhibition of viral replication after 24 hrs by hemagglutination assay. Format: functional, organism-based. Conditions: A/Puerto Rico/8/1934(H1N1), A549, 24 h.
The test system of data set [2] is Influenza A virus. In words: Antiviral activity against Influenza A Puerto Rico/8/34/H1N1 infected in MDCK cells assessed as inhibition of viral replication measured in supernatants of infected cells after 24 hrs by hemagglutination assay. Format: functional, organism-based. Conditions: A/Puerto Rico/8/1934(H1N1).
Data set [3] is described as follows: Stability of the compound in presence of 40 mM H2O2 in ethanol measured after 6 days. Format: physicochemical. Conditions: 144 h; time 6 day.
In data set [4] the test system is Influenza A virus. Kind of data set: Antiviral activity against Influenza A Puerto Rico/8/34/H1N1 infected in human A549 cells assessed as inhibition of hemagglutinin expression at 20 uM pretreated for 2 hrs followed by infection of fresh cell monolayer of A549 cells with supernatant for 24 hrs by In-cell western assay. Format: functional, organism-based. Conditions: A/Puerto Rico/8/1934(H1N1). The essentials: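 A549 cells infected with PR8 H1N1 and given 20 μM compound: 2 h before infection (PRE), 1 h during adsorption (DUR), or 24 h after adsorption (POST); supernatants used to infect fresh monolayers for 24 h; anti-HA in-cell western; RFU as % of untreated infected; 3 replicates from two experiments.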

Data set [5] concerns Influenza A virus. In words: Antiviral activity against Influenza A virus (A/California/04/2009(H1N1)) infected in human A549 cells assessed as reduction in viral protein expression at 20 uM treated for 2 to 6 hrs post infection and measured following infection of MDCK cells with supernatant for 24 hrs by time-of-addition assay. Format: functional, organism-based. Conditions: time 2-6 hrs.

Data set [6] is described as follows: Selectivity index, ratio of CC50 for human A549 cells to IC50 for Influenza A Puerto Rico/8/34/H1N1 infected in human A549 cells. Format: toxicity, cell-based. Conditions: read-out: Selectivity Index. The essentials:
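MDCK or A549 cells (2.5 × 10⁵/well) infected with A/Puerto Rico/8/34 H1N1 for 1 h at 37 °C, then washed. Compound (0.5–20 μM) added in 2% FBS medium for 24 h, with DMSO final ≤0.2%. Virus in supernatants read by hemagglutination. CC₅₀ by MTT (2 × 10⁴ cells/well, same concentrations, 24 h, absorbance 570 nm). SI = CC₅₀/IC₅₀.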

A further data set deals with CDK9/cyclin T1 (Homo sapiens, UniProt P50750). Kind of data set: Inhibition of human full length CDK9/ His-tagged cT1 assessed as residual activity at 5 uM using CDKtide as a substrate in the presence of BSA incubated for 10 mins by scintillation counting analysis relative to control. Format: protein-complex assay. Conditions: full length CDK9/His-tagged cyclin T1 complex, probe CDKtide, read-out: Activity. The essentials:
(§1)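 Compounds at fixed 5 μM; 10–50 ng kinase, substrate and NP-40/BSA per supplementary table, 10 μL at 30 °C for 10 min in low-binding tubes. Reactions spotted on filter, dried, scintillation counted. Mean ± SD of two independent experiments.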

The test system of data set [7] is Influenza A virus. In words: Antiviral activity against Influenza A Puerto Rico/8/34/H1N1 infected in human A549 cells assessed as reduction in viral protein expression at 20 uM pretreated for 2 hrs followed by staining with anti-Flu antibody observed at 24 hrs post infection by In-cell western assay. Format: functional, organism-based. The conditions noted are these: A/Puerto Rico/8/1934(H1N1).

Data set [8] has as its system Influenza A virus. Kind of data set: Antiviral activity against Influenza A Puerto Rico/8/34/H1N1 infected in human A549 cells assessed as reduction in viral protein expression at 20 uM treated for 1 hr during viral adsorption followed by staining with anti-Flu antibody observed at 24 hrs post infection by In-cell western assay. Format: functional, organism-based. Conditions: A/Puerto Rico/8/1934(H1N1).

For data set [9], the system named is West Nile virus. Kind of data set: Antiviral activity against West Nile virus lineage 1 (Italy/2009) infected in pre-seeded Huh-7 cells assessed as inhibition of viral replication incubated for 48 hrs by immunodetection based plaque reduction assay. The format is functional, organism-based. Conditions: Huh-7, 48 h.
The next data set concerns Zika virus. In words: Antiviral activity against Zika virus H/PF/2013 infected in pre-seeded Huh-7 cells assessed as inhibition of viral replication incubated for 72 hrs by immunodetection based secondary yield reduction assay. The conditions noted are these: H/PF/2013, Huh-7, 72 h. Format: functional, organism-based.
Data set [10] is described as follows: Antioxidant activity assessed as inhibition of ABTS radical scavenging activity at 10 uM to 1 mM measured after 10 mins. The format is functional. The essentials: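 ABTS radical solution diluted in ethanol (1:100) to A734 0.70; 3.0 mL mixed with 30 μL sample in DMSO at 10 μM–1 mM; A734 read after exactly 10 min; ascorbic acid reference; % scavenging = (A0−As)/A0×100.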

The target in data set [11] is Src (Proto-oncogene tyrosine-protein kinase Src) (Homo sapiens, UniProt P12931). In words: Inhibition of human recombinant N terminal His6 tagged full length Src assessed as residual activity at 5 uM using KVEKIGEGTYGVVYK as a substrate in the presence of NP-40 incubated for 10 mins by scintillation counting analysis relative to control. The conditions noted are these: probe KVEKIGEGTYGVVYK, read-out: Activity. The procedure, abridged: as §1

The test system of the next data set is A549. In words: Cytotoxicity against human A549 cells assessed as reduction in cell viability measured after 24 hrs by MTT assay. The conditions noted are these: a549, 24 h. Format: cell-based.
The test system of data set [12] is Influenza A virus. In words: Antiviral activity against Influenza A Puerto Rico/8/34/H1N1 infected in human A549 cells assessed as reduction in viral protein expression at 20 uM treated for 24 hrs post viral adsorption followed by staining with anti-Flu antibody observed at 24 hrs post infection by In-cell western assay. The format is functional, organism-based. Conditions: A/Puerto Rico/8/1934(H1N1).

For data set [13], the system named is West Nile virus. In words: Antiviral activity against West Nile virus lineage 1 (Italy/2009) infected in pre-seeded Huh-7 cells assessed as inhibition of viral replication incubated for 48 hrs by immunodetection based direct yield reduction assay. Conditions: huh-7. The format is functional, organism-based.
The test system of data set [14] is Influenza A virus. In words: Antiviral activity against Influenza A Puerto Rico/8/34/H1N1 infected in human A549 cells assessed as inhibition of hemagglutinin expression at 20 uM treated immediately after infection for 2 to 6 hrs followed by maintaining cells in fresh medium without compound for 24 hrs followed by infecting monolayer MDCK cells with supernatant for 24 hrs by time-of-addition assay. The format is functional, organism-based. The conditions noted are these: A/Puerto Rico/8/1934(H1N1), time 2-6 hrs. The procedure, abridged: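 A549 cells infected with PR8 H1N1 received 20 μM compound immediately after adsorption for 2, 4 or 6 h, then fresh medium to 24 h; supernatants infected fresh MDCK for 24 h; anti-HA in-cell western; RFU % vs untreated infected; 4 replicates from two experiments.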

Data set [15] in a line: Inhibition of full length ZIKV NS5-MTase domain using 7MeGpppAC4 as a substrate incubated for 30 mins by filter binding assay. Also noted: species or system Zika virus.
Data set [16] concerns Influenza A virus. Kind of data set: Antiviral activity against Influenza A virus (A/parrot/Ulster/73(H7N1)) infected in human A549 cells assessed as reduction in viral protein expression at 20 uM pretreated for 2 hrs followed by staining with anti-Flu antibody observed at 24 hrs post infection by In-cell western assay. The format is functional, organism-based.
The nature of data set [17]: Selectivity index, ratio of CC50 for human Caco-2 cells infected with SARS-COV-2 to IC50 of SARS-COV 2 infected in human Caco-2 cells. The format is toxicity, cell-based. Conditions: read-out: Selectivity Index.
In data set [18] the test system is Influenza A virus. Kind of data set: Antiviral activity against Influenza A/California/04/2009H1N1 infected in human A549 cells assessed as reduction in viral protein expression at 20 uM treated for 24 hr pdp viral adsorption followed by staining with anti-Flu antibody observed at 24 hrs post infection by In-cell western assay. Format: functional, organism-based.

Active and inactive are the calls of the source. No cut-off for these calls is given here. Some results are limits rather than exact numbers.

Sequence of CDK9/cyclin T1 (O60563 whole entry): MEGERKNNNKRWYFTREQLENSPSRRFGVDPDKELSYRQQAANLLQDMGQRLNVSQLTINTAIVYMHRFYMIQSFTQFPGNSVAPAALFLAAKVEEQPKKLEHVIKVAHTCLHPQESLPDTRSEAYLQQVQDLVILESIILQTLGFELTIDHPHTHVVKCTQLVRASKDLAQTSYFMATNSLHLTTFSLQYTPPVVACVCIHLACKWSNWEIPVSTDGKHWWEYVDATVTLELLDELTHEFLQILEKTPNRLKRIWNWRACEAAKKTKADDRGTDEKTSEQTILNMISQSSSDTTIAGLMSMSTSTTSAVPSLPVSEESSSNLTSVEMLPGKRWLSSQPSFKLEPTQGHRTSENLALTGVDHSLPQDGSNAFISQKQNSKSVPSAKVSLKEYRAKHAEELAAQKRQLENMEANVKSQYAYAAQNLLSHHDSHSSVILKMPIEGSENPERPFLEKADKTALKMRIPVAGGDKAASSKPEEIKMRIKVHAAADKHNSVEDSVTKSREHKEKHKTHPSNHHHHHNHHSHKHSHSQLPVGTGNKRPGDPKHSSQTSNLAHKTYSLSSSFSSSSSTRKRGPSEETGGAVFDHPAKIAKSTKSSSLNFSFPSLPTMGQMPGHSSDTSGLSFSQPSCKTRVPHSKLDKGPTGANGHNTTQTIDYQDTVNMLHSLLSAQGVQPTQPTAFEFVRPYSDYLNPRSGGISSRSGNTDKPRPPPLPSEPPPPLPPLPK
Sequence of CDK9/cyclin T1 (P50750 whole entry): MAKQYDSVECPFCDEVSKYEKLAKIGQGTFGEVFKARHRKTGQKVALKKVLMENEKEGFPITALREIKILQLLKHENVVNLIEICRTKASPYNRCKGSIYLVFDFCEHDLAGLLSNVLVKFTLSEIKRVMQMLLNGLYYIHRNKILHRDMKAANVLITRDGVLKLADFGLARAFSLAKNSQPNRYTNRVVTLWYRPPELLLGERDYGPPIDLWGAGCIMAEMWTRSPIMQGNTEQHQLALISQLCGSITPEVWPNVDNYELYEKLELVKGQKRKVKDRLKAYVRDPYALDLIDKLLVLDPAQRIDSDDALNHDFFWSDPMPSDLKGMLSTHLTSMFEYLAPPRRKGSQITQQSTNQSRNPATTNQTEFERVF
Sequence of Src (Proto-oncogene tyrosine-protein kinase Src) (P12931 2-536 limits assumed): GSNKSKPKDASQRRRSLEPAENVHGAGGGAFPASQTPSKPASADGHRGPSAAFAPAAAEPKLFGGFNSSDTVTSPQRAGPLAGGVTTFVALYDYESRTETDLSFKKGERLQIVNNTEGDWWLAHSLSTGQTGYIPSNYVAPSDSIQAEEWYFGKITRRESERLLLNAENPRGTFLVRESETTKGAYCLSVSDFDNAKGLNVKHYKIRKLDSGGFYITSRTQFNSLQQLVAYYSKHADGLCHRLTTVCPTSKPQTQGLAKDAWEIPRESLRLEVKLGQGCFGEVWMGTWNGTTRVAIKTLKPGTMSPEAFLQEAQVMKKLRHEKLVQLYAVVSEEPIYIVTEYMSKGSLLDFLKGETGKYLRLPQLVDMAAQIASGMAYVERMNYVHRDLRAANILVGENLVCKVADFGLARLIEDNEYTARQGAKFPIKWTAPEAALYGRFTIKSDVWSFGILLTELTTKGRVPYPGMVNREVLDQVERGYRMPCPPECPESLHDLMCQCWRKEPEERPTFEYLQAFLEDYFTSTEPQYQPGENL

On to `FC(F)(F)c1cccc(Nc2nc(NCCOc3ccccc3)nc3[nH]cnc23)c1`, for which the half-inhibitory concentration (IC50) in the data set on Influenza A virus [1] was 9.9 µM; in the data set with Influenza A virus [2], 5.3 µM; in the data set on West Nile virus [9] it was 3.9 µM; with Zika virus, 1.1 µM; in the data set with West Nile virus [13], “Not Active”; in data set [15] it was “Not Active”. For the same compound, in data set [3], the Stabilty entry is on record as “Unstable”. In addition, the inhibition entry in the data set with Influenza A virus [4] is “inactive”. Besides, the Activity entry (in the data set with Influenza A virus [5]; in the data set on Influenza A virus [7]; with Influenza A virus [8]; in [10]; in the data set on Influenza A virus [12]; in the data set on Influenza A virus [14]) was “Active” in each case. Also, the Activity result in the data set with Influenza A virus [16] and with Influenza A virus [18] was “Active” in each case. For the same compound, the figures for the selectivity ratio in [6] and in [17] were 11 and 14, respectively. Besides, the figures for the activity at 10 min, 5 µM (at CDK9/cyclin T1; in data set [11]) were over 98% and 47%, respectively. In the data set with A549, the 50% cytotoxic concentration (CC50) was 106 µM.

What is called IC50 is the concentration needed to halve the response being measured. As a reminder, the CC50 is the concentration at which the toxic effect on the cells reaches its halfway point.
